The values below come from ChEMBL document CHEMBL1150790, “Biochemical characterization of PER-2 and genetic environment of blaPER-2” (Antimicrob Agents Chemother, 2007).

≈ marks a conversion by molar mass, not a printed value. Some results are limits rather than exact numbers.

For one data set, the system named is Citrobacter freundii. The data set can be described thus: Antimicrobial activity against Citrobacter freundii 33587 isolate by agar dilution method. The data set is classed as functional. An outline of the steps:
(§1)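 MICs were determined by agar dilution following CLSI guidelines, with inoculum applied by a Steers multipoint inoculator.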
On the technique in general: Agar dilution tests growth on a series of plates holding different concentrations.

Data set [1] deals with Escherichia coli. The data set can be described thus: Antimicrobial activity against Escherichia coli CAG12177 by agar dilution method. In kind it is functional. An outline of the steps: as §1
Data set [2] has as its system Escherichia coli. The data set can be described thus: Antimicrobial activity against Escherichia coli 33587-TC9 by agar dilution method. The data set is classed as functional. An outline of the steps:
as §1

Data set [3] addresses T1, PER-2 beta-lactamase (Citrobacter freundii) (UniProt A2RP81).
T1 sequence (whole entry): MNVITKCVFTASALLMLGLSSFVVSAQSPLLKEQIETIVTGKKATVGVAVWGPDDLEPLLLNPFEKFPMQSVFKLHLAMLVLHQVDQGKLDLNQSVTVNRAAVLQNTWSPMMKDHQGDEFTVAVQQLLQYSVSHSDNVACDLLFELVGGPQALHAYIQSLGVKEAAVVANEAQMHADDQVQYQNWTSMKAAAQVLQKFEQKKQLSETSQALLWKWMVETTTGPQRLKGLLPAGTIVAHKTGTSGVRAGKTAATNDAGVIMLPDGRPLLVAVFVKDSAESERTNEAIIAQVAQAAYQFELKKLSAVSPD
The data set can be described thus: Ratio of Kcat to Km of Citrobacter freundii PER2 beta lactamase relative to cephalothin. The gist of the method: (§2)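 Purified recombinant PER-2 (E. coli BL21(DE3) expression, Q-Sepharose purification) was assayed spectrophotometrically at 30°C in 500 μl. kcat and Km came from initial steady-state rates.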

In the next data set the target is T2, PER-2 beta-lactamase (Citrobacter freundii, UniProt A2RP81).
T2 sequence (A2RP81 whole entry): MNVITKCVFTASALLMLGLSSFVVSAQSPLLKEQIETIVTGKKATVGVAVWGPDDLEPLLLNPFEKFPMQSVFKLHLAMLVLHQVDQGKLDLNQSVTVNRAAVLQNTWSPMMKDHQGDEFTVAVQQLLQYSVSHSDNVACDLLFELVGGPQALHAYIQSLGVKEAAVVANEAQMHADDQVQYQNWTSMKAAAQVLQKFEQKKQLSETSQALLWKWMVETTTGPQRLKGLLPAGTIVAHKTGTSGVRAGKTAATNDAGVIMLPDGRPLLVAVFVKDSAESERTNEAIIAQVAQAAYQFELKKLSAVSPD
The data set can be described thus: Inhibition of Citrobacter freundii PER2 beta lactamase. The gist of the method:
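Purified recombinant PER-2 was incubated with the drug plus 100 μM nitrocefin as reporter substrate in 500 μl at 30°C. Residual enzyme activity was read spectrophotometrically. Apparent Km values were derived as competitive inhibitor constants (Ki).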

Substrate in data set [4]: CO/N=C(\C(=O)N[C@@H]1C(=O)N2C(C(=O)O)=C(COC(N)=O)CS[C@H]12)c1ccco1
The experiment in a line: (§3) Ratio of Kcat to Km of Citrobacter freundii PER2 beta lactamase. The gist of the method:
as §2

Substrate in data set [5]: C[C@H]1[C@H](NC(=O)/C(=N\OC(C)(C)C(=O)O)c2csc(N)n2)C(=O)N1S(=O)(=O)O
The description is as §3. An outline of the steps:
as §2

Substrate in data set [6]: CC(C)(O/N=C(\C(=O)N[C@@H]1C(=O)N2C(C(=O)[O-])=C(C[n+]3ccccc3)CS[C@H]12)c1csc(N)n1)C(=O)O
The description is as §3. The gist of the method:
as §2

Substrate in data set [7]: CCN1CCN(C(=O)N[C@@H](C(=O)N[C@@H]2C(=O)N3C(C(=O)O)=C(CSc4nnnn4C)CS[C@H]23)c2ccc(O)cc2)C(=O)C1=O
The description is as §3. An outline of the steps:
as §2

Substrate in data set [8]: CC1(C)S[C@@H]2[C@H](NC(=O)[C@H](N)c3ccccc3)C(=O)N2[C@H]1C(=O)O
The description is as §3. An outline of the steps: as §2

Substrate in data set [9]: CCN1CCN(C(=O)N[C@@H](C(=O)N[C@@H]2C(=O)N3[C@@H]2SC(C)(C)[C@@H]3C(=O)O)c2ccccc2)C(=O)C1=O
The description is as §3. The gist of the method:
as §2

Substrate in data set [10]: CO/N=C(\C(=O)N[C@@H]1C(=O)N2C(C(=O)O)=C(COC(C)=O)CS[C@H]12)c1csc(N)n1
Described as §3. The gist of the method: as §2

Substrate in data set [11]: CO/N=C(\C(=O)N[C@@H]1C(=O)N2C(C(=O)[O-])=C(C[N+]3(C)CCCC3)CS[C@H]12)c1csc(N)n1
Described as §3. The gist of the method: as §2

Substrate in data set [12]: O=C(Cc1cccs1)N[C@@H]1C(=O)N2C(C(=O)O)=C(/C=C/c3ccc([N+](=O)[O-])cc3[N+](=O)[O-])CS[C@H]12
The description is as §3. An outline of the steps:
as §2

Substrate in data set [13]: CC(=O)OCC1=C(C(=O)O)N2C(=O)[C@@H](NC(=O)Cc3cccs3)[C@H]2SC1
Described as §3. The gist of the method: as §2

Substrate in data set [14]: CC1(C)S[C@@H]2[C@H](NC(=O)Cc3ccccc3)C(=O)N2[C@H]1C(=O)O
The description is as §3. An outline of the steps:
as §2

Substrate in data set [15]: CO/N=C(\C(=O)N[C@@H]1C(=O)N2C(C(=O)O)=C(COC(N)=O)CS[C@H]12)c1ccco1
The data set can be described thus: (§4) Activity of Citrobacter freundii PER2 beta lactamase.

Substrate in data set [16]: C[C@H]1[C@H](NC(=O)/C(=N\OC(C)(C)C(=O)O)c2csc(N)n2)C(=O)N1S(=O)(=O)O
Described as §4.

Substrate in data set [17]: CC(C)(O/N=C(\C(=O)N[C@@H]1C(=O)N2C(C(=O)[O-])=C(C[n+]3ccccc3)CS[C@H]12)c1csc(N)n1)C(=O)O
The data set is described as §4.

Substrate in data set [18]: CCN1CCN(C(=O)N[C@@H](C(=O)N[C@@H]2C(=O)N3C(C(=O)O)=C(CSc4nnnn4C)CS[C@H]23)c2ccc(O)cc2)C(=O)C1=O
The description is as §4.

Substrate in data set [19]: CC1(C)S[C@@H]2[C@H](NC(=O)[C@H](N)c3ccccc3)C(=O)N2[C@H]1C(=O)O
The description is as §4.

Substrate in data set [20]: CCN1CCN(C(=O)N[C@@H](C(=O)N[C@@H]2C(=O)N3[C@@H]2SC(C)(C)[C@@H]3C(=O)O)c2ccccc2)C(=O)C1=O
The data set is described as §4.

Substrate in data set [21]: CO/N=C(\C(=O)N[C@@H]1C(=O)N2C(C(=O)O)=C(COC(C)=O)CS[C@H]12)c1csc(N)n1
The description is as §4.

Substrate in data set [22]: CO[C@@]1(NC(=O)Cc2cccs2)C(=O)N2C(C(=O)O)=C(COC(N)=O)CS[C@@H]21
The data set is described as §4.

Substrate in data set [23]: CO/N=C(\C(=O)N[C@@H]1C(=O)N2C(C(=O)[O-])=C(C[N+]3(C)CCCC3)CS[C@H]12)c1csc(N)n1
The description is as §4.

Substrate in data set [24]: O=C(Cc1cccs1)N[C@@H]1C(=O)N2C(C(=O)O)=C(/C=C/c3ccc([N+](=O)[O-])cc3[N+](=O)[O-])CS[C@H]12
The data set is described as §4.

Substrate in data set [25]: CC(=O)OCC1=C(C(=O)O)N2C(=O)[C@@H](NC(=O)Cc3cccs3)[C@H]2SC1
The description is as §4.

Substrate in data set [26]: CC1(C)S[C@@H]2[C@H](NC(=O)Cc3ccccc3)C(=O)N2[C@H]1C(=O)O
The description is as §4.

Substrate in data set [27]: C[C@@H](O)[C@H]1C(=O)N2C(C(=O)O)=C(SCCNC=N)C[C@H]12
The data set is described as §4.

By MIC is commonly meant the least concentration at which growth counts as inhibited. Read a high MIC as weaker potency. With `CO/N=C(\C(=O)N[C@@H]1C(=O)N2C(C(=O)[O-])=C(C[N+]3(C)CCCC3)CS[C@H]12)c1csc(N)n1`, the MIC is 16 µg/mL (≈ 33.3 µM) in the data set on Citrobacter freundii, not above 0.063 µg/mL with Escherichia coli [1] and 8 µg/mL (≈ 16.6 µM) in the data set with Escherichia coli [2]. In data set [3], the Activity came out at 3%.
Take `CC(=O)OCC1=C(C(=O)O)N2C(=O)[C@@H](NC(=O)Cc3cccs3)[C@H]2SC1` [CEPHALOTHIN]: the results for the minimal inhibitory concentration (MIC) against Citrobacter freundii, against Escherichia coli [1] and in the data set on Escherichia coli [2] were 512 µg/mL (≈ 1290 µM), 0.5 µg/mL (≈ 1.26 µM) and more than 512 µg/mL, respectively. The Activity in data set [3] turned out to be 100%.
Broadly, the Ki is the equilibrium dissociation constant of an inhibitor or competing ligand from its target. Turning to `C[C@H]1[C@H](NC(=O)/C(=N\OC(C)(C)C(=O)O)c2csc(N)n2)C(=O)N1S(=O)(=O)O` [AZTREONAM], the MIC was 256 µg/mL (≈ 588 µM) with Citrobacter freundii, not above 0.016 µg/mL with Escherichia coli [1] and 256 µg/mL (≈ 588 µM) against Escherichia coli [2]. The molecule also yielded a Ki on PER-2 beta-lactamase of 2000 nM. For the same molecule, the Activity in data set [3] was found to be 18%.
Regarding `CO/N=C(\C(=O)N[C@@H]1C(=O)N2C(C(=O)O)=C(COC(C)=O)CS[C@H]12)c1csc(N)n1` [CEFOTAXIME], the MIC against Citrobacter freundii was 64 µg/mL (≈ 141 µM); against Escherichia coli [1], not above 0.063 µg/mL; with Escherichia coli [2], 64 µg/mL (≈ 141 µM). Further, the Activity in data set [3] came to 113%.
On to `O=C(N[C@H](CO)[C@H](O)c1ccc([N+](=O)[O-])cc1)C(Cl)Cl` [CHLORAMPHENICOL], for which the MIC against Citrobacter freundii is more than 32 µg/mL; against Escherichia coli [1], 2 µg/mL (≈ 6.19 µM); against Escherichia coli [2], more than 32 µg/mL.
With `CCN1CCN(C(=O)N[C@@H](C(=O)N[C@@H]2C(=O)N3[C@@H]2SC(C)(C)[C@@H]3C(=O)O)c2ccccc2)C(=O)C1=O` [PIPERACILLIN], the figures for the MIC with Citrobacter freundii, in the data set with Escherichia coli [1] and against Escherichia coli [2] were 256 µg/mL (≈ 495 µM), 0.063 µg/mL (≈ 0.122 µM) and 256 µg/mL (≈ 495 µM), respectively. Moreover, the affinity on PER-2 beta-lactamase corresponds to a Ki of 200 nM. In addition, the Activity in data set [3] is 30%.
`CO/N=C(\C(=O)N[C@@H]1C(=O)N2C(C(=O)O)=C(COC(N)=O)CS[C@H]12)c1ccco1`: the Activity in [3] stood at 45%.
Take `O=C(Cc1cccs1)N[C@@H]1C(=O)N2C(C(=O)O)=C(/C=C/c3ccc([N+](=O)[O-])cc3[N+](=O)[O-])CS[C@H]12`: the Activity in [3] came out at 224%.

B1: PER-2 beta-lactamase (Citrobacter freundii), A2RP81 (protein)
chain: MNVITKCVFTASALLMLGLSSFVVSAQSPLLKEQIETIVTGKKATVGVAVWGPDDLEPLLLNPFEKFPMQSVFKLHLAMLVLHQVDQGKLDLNQSVTVNRAAVLQNTWSPMMKDHQGDEFTVAVQQLLQYSVSHSDNVACDLLFELVGGPQALHAYIQSLGVKEAAVVANEAQMHADDQVQYQNWTSMKAAAQVLQKFEQKKQLSETSQALLWKWMVETTTGPQRLKGLLPAGTIVAHKTGTSGVRAGKTAATNDAGVIMLPDGRPLLVAVFVKDSAESERTNEAIIAQVAQAAYQFELKKLSAVSPD
Broadly, the kcat/Km is the second-order rate constant that governs catalysis at low substrate concentration. Usually Km stands for the substrate concentration at which the rate is half of its maximum. Usually kcat stands for the maximal rate divided by the concentration of active sites. In the case of B1, the kcat/Km in data set [4] was determined as 0.3 µM⁻¹ s⁻¹; in [5], 0.12 µM⁻¹ s⁻¹; in data set [6] it was 0.43 µM⁻¹ s⁻¹; in [7], 0.1 µM⁻¹ s⁻¹; in data set [8] it was 0.35 µM⁻¹ s⁻¹; in data set [9], 0.2 µM⁻¹ s⁻¹. The specificity constant (kcat/Km) in data set [10] is 0.76 µM⁻¹ s⁻¹; in data set [11] it was 0.02 µM⁻¹ s⁻¹; in [12], 1.5 µM⁻¹ s⁻¹; in [13], 0.67 µM⁻¹ s⁻¹; in data set [14] it was 0.12 µM⁻¹ s⁻¹. The Km came to 21 µM in data set [15]; 320 µM in [17]; 5 µM in data set [18]; 38 µM in data set [19]; 46 µM in data set [21]; 16 µM in data set [23]. In addition, the Michaelis constant (Km) amounted to 32 µM in data set [24], 9 µM in [25] and 16 µM in data set [26]. In addition, the kcat in data set [15] amounted to 6 s⁻¹; in data set [16] it was 0.23 s⁻¹; in data set [17], 140 s⁻¹; in [18], 0.5 s⁻¹; in [19], 12 s⁻¹; in [20] it was 0.04 s⁻¹. Also, the kcat is 34 s⁻¹ in data set [21]; less than 0.001 s⁻¹ in data set [22]; 0.39 s⁻¹ in data set [23]; 48 s⁻¹ in data set [24]; 6 s⁻¹ in [25]; 2 s⁻¹ in data set [26]. For the same molecule, the kcat in data set [27] was less than 0.001 s⁻¹.
